Assay results of several laboratories.
Protocols differ between the studies behind these lines.
CDK1: Cyclin-dependent kinase 1 (CDK1, Homo sapiens, UniProt P06493)
CDK1 with cyclin B: Cyclin-dependent kinase 1, with cyclin B (CDK1, Homo sapiens, UniProt P06493)
CDK1 with cyclin A: Cyclin-dependent kinase 1, with cyclin A (CDK1, Homo sapiens, UniProt P06493)

SMILES	target	read-out	action	method	concentration	endpoint	result
CCCCNc1ncc2c(-c3ccc(F)cc3)nn(C[C@H]3CC[C@H](N)CC3)c2n1	CDK1	target engagement in cells	inhibitor	chemoproteomics	20 mM	inhibition	4.2%
O=C(Nc1cnn(-c2csc(C(=O)NC3COC3)c2)c1)Nc1c(F)cccc1Cl	CDK1 with cyclin B	enzyme activity	inhibitor	–	5 µM	remaining activity	105%
Cc1ccc(C(=O)NCc2ccsc2)cc1C#Cc1cn(C(C)C)c2ncnc(N)c12	CDK1 with cyclin B	enzyme activity	inhibitor	–	1 µM	activity vs control	100%
O=Nc1c(-c2c(O)[nH]c3ccccc23)[nH]c2ccccc12	CDK1 with cyclin B	cell-free assay	–	–	0.5 µM	remaining signal	68.7%
CC(C)(C)c1nc(-c2cccc(NS(=O)(=O)c3c(F)cccc3F)c2F)c(-c2ccnc(N)n2)s1	Cyclin-dependent kinase 1, with cyclin A2 (CDK1, Homo sapiens, UniProt P06493)	enzyme activity	inhibitor	radiometric	1 µM	remaining activity	84%
COc1cc(OC)c(C=C2C(O)=Nc3ccccc32)c(OC)c1	CDK1 with cyclin B	cell-free assay	–	–	0.5 µM	remaining signal	83%
Cc1ccc(-n2nc(C(C)(C)C)cc2NC(=O)Nc2ccc(OCCN3CCOCC3)c3ccccc23)cc1	CDK1 with cyclin B	enzyme activity	inhibitor	–	10 µM	inhibition	-6%
Nc1nc(Nc2ccc(S(N)(=O)=O)cc2)sc1C(=O)c1ccccc1[N+](=O)[O-]	CDK1	enzyme activity	inhibitor	–	0.1 µM	inhibition	90 to 93%
CCCS(=O)(=O)Nc1ccc(F)c(C(=O)c2c[nH]c3ncc(-c4ccc(Cl)cc4)cc23)c1F	CDK1 with cyclin B	enzyme activity	inhibitor	–	1 µM	inhibition	< 10%
COc1cc2ncnc(Nc3ccc(Oc4ccccc4)cc3C)c2cc1OC	CDK1 with cyclin B	enzyme activity	inhibitor	–	1 µM	inhibition	3%
O=C(Nc1cnn(-c2csc(C(=O)NC3COC3)c2)c1)Nc1ccccc1Cl	Cyclin-dependent kinase 1, with cyclin E (CDK1, Homo sapiens, UniProt P06493)	enzyme activity	inhibitor	–	5 µM	remaining activity	94.7%
CSc1nc(C)c(-c2ccnc(Nc3ccc(N4CCOCC4)cc3)c2)[nH]1	CDK1	enzyme activity	inhibitor	–	10 µM	inhibition	62%
Cc1cnc(NC2CCOCC2)nc1-n1cnc(C(=O)NC(CN)c2cc(F)cc(Cl)c2)c1 (centres unmarked)	CDK1 with cyclin B	enzyme activity	inhibitor	radiometric	1 µM	remaining activity	20%
CNC(=O)c1cc(Oc2ccc(NC(=O)Nc3ccc(Cl)c(C(F)(F)F)c3)cc2)ccn1	CDK1 with cyclin B	enzyme activity	inhibitor	–	10 µM	inhibition	10%
O=C1NC(=O)c2c1c1c3ccccc3[nH]c1n1cncc21	CDK1 with cyclin B	cell-free assay	–	–	0.5 µM	remaining signal	85.5%
CCOc1cc(-c2nncn2C)ccc1Nc1ncc2cc(C)nc(NCC(C)(C)C)c2n1	CDK1 with cyclin B	enzyme activity	inhibitor	FRET	1 µM	inhibition	30%
Cc1ccc(Nc2nccc(N(C)c3ccc4c(C)n(C)nc4c3)n2)cc1S(N)(=O)=O	CDK1 with cyclin B	enzyme activity	inhibitor	–	10 µM	inhibition	29%
O=C1NC(=O)c2cc(Nc3ccc(F)cc3)c(Nc3ccc(F)cc3)cc21	CDK1 with cyclin B	cell-free assay	–	–	0.5 µM	remaining signal	103%
CC(C)(C)c1nc2c(s1)c1nc(N)ncc1c1ccc(NS(=O)(=O)c3c(F)cccc3F)c(F)c12	Cyclin-dependent kinase 1, with cyclin B1 (CDK1, Homo sapiens, UniProt P06493)	enzyme activity	inhibitor	radiometric	1 µM	remaining activity	89%
O=C1Nc2ccc(Cl)cc2C1=Cc1cc(Cl)c(O)c(Cl)c1	CDK1 with cyclin A	cell-free assay	–	–	0.5 µM	remaining signal	91.9%
CCCOc1ccc(OC)c(F)c1C(=O)c1ccc(C(=O)N[C@@H]2CNC[C@H]2NC(=O)c2ccc3[nH]ncc3c2)cc1	CDK1 with cyclin B	enzyme activity	inhibitor	–	10 µM	remaining activity	102%
N#CCCc1ccc2c(c1)-c1[nH]c3ccc([N+](=O)[O-])cc3c1CC(=O)N2	CDK1 with cyclin A	cell-free assay	–	–	0.5 µM	remaining signal	24.8%
CCN(CC)CCNC(=O)c1c(C)[nH]c(/C=C2\C(=O)Nc3ccc(F)cc32)c1C	CDK1 with cyclin B	enzyme activity	inhibitor	–	10 µM	inhibition	10%
Cc1sc(C(=O)NC2COC2)cc1-n1cc(NC(=O)Nc2c(F)cccc2Cl)cn1	CDK1 with cyclin B	enzyme activity	inhibitor	–	10 µM	remaining activity	92.7%
CC(C)n1cnc2c(Nc3cccc(Cl)c3)nc(NCCO)nc21	CDK1 with cyclin B	cell-free assay	–	–	0.5 µM	remaining signal	46.6%
Cc1cc(NC(=O)c2cccc3cc(-c4cccc5[nH]nc(N)c45)ccc23)ccc1F	CDK1 with cyclin B	enzyme activity	inhibitor	–	0.1 µM	activity vs control	95%
CC(C)[C@H](CO)Nc1nc(Nc2cccc(Cl)c2)c2ncn(C(C)C)c2n1	CDK1 with cyclin A	cell-free assay	–	–	0.5 µM	remaining signal	31.7%
CC(C)(O)[C@H]1CC[C@H](Nc2ccc3ncc(-c4cccc(C(F)(F)F)c4)n3n2)CC1	CDK1 with cyclin B	enzyme activity	inhibitor	–	1 µM	remaining activity	66.9%
CNCc1ccc(-c2cc(-c3nc(-c4ccc(S(=O)(=O)C(C)C)cc4)cnc3N)on2)cc1	CDK1 with cyclin B	enzyme activity	inhibitor	–	2 µM	inhibition	6%
